# Reference: ChEMBL document CHEMBL3232897, “Synthesis, antiproliferative and antibacterial activity of new amides of salinomycin” (Bioorg Med Chem Lett, 2014)
# What was measured:
# HL-60 [1] = test: Antiproliferative activity against human HL60 cells; type: functional, cell-based
# Outline: (§1)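 IC50 is the concentration giving 50% growth inhibition, reported as mean with SD. HL-60/vinc and LoVo/DX are drug-resistant (MDR) sublines of HL-60 and LoVo. BALB/3T3 is a normal murine embryonic fibroblast line.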
# [2] = Antiproliferative activity against human HL60/Vinc cells; type: functional, cell-based; outline: as §1
# LoVo [3] = test: Antiproliferative activity against human LoVo cells; type: functional, cell-based; outline: as §1
# [4] = Antiproliferative activity against human LoVo/DX cells; type: functional, cell-based; outline: as §1
# BALB/3T3 = test: Antiproliferative activity mouse BALB/3T3 cells; type: cell-based; outline: as §1
# HL-60 [5] = test: Selectivity index, ratio of IC50 for mouse BALB/3T3 cells to IC50 for human HL60 cells; type: functional
# Outline: (§2)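 Selectivity index is the IC50 in normal murine embryonic fibroblasts (BALB/3T3) divided by the IC50 in the respective cancer line (HL-60, HL-60/vinc, LoVo or LoVo/DX). Each IC50 is the concentration giving 50% growth inhibition. SI >1.0 is taken as favourable.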
# [6] = Selectivity index, ratio of IC50 for mouse BALB/3T3 cells to IC50 for human HL60/Vinc cells; type: functional; outline: as §2
# HL-60 [7] = test: Resistance index, ratio of IC50 for human HL60/Vinc cells to IC50 for human HL60 cells; type: functional
# Outline: (§3)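 Index of resistance is the IC50 in the resistant subline (HL-60/vinc or LoVo/DX) divided by the IC50 in its parental line (HL-60 or LoVo). Each IC50 is the concentration giving 50% growth inhibition. Bands are 0–2 sensitive, 2–10 moderate, above 10 strongly resistant.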
# LoVo [8] = test: Selectivity index, ratio of IC50 for mouse BALB/3T3 cells to IC50 for human LoVo cells; type: functional; outline: as §2
# [9] = Selectivity index, ratio of IC50 for mouse BALB/3T3 cells to IC50 for human LoVo/DX cells; type: functional; outline: as §2
# LoVo [10] = test: Resistance index, ratio of IC50 for human LoVo/DX cells to IC50 for human LoVo cells; type: functional; outline: as §3
# Staphylococcus aureus [11] = test: Antibacterial activity against Staphylococcus aureus NCTC 4163; type: functional
# Staphylococcus aureus [12] = test: Antibacterial activity against Staphylococcus aureus ATCC 25923; type: functional
# Staphylococcus aureus [13] = test: Antibacterial activity against Staphylococcus aureus ATCC 6538; type: functional
# Staphylococcus aureus [14] = test: Antibacterial activity against Staphylococcus aureus ATCC 29213; type: functional
# [15] = test system: Staphylococcus epidermidis; test: Antibacterial activity against Staphylococcus epidermidis ATCC 12228; type: functional
# Outline: (§4)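 In vitro antibacterial test on Staphylococcus strains, including MRSE clinical isolates. Read-outs were growth inhibition zone (mm) and MIC (µg/ml). Ciprofloxacin was the reference antibiotic.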
# [16] = test system: Staphylococcus epidermidis; test: Antibacterial activity against Staphylococcus epidermidis ATCC 35984; type: functional; outline: as §4
# [17] = test system: Staphylococcus epidermidis; test: Antibacterial activity against methicillin-resistant Staphylococcus epidermidis 459/11; type: functional; outline: as §4
# [18] = test system: Staphylococcus epidermidis; test: Antibacterial activity against methicillin-resistant Staphylococcus epidermidis 460/11; type: functional; outline: as §4
# [19] = test system: Staphylococcus epidermidis; test: Antibacterial activity against methicillin-resistant Staphylococcus epidermidis 461/11; type: functional; outline: as §4
# [20] = test system: Staphylococcus epidermidis; test: Antibacterial activity against methicillin-resistant Staphylococcus epidermidis 466/11; type: functional; outline: as §4
# [21] = test system: Staphylococcus epidermidis; test: Antibacterial activity against methicillin-resistant Staphylococcus epidermidis 467/11; type: functional; outline: as §4
# [22] = test system: Staphylococcus epidermidis; test: Antibacterial activity against methicillin-resistant Staphylococcus epidermidis 468/11; type: functional; outline: as §4
# [23] = test system: Staphylococcus epidermidis; test: Antibacterial activity against methicillin-resistant Staphylococcus epidermidis 469/11; type: functional; outline: as §4
# [24] = test system: Staphylococcus epidermidis; test: Antibacterial activity against methicillin-resistant Staphylococcus epidermidis 470/11; type: functional; outline: as §4
# [25] = test system: Staphylococcus epidermidis; test: Antibacterial activity against methicillin-resistant Staphylococcus epidermidis 488/11; type: functional; outline: as §4
# [26] = test system: Staphylococcus epidermidis; test: Antibacterial activity against methicillin-resistant Staphylococcus epidermidis 489/11; type: functional; outline: as §4
Compound,IC50 (HL-60 [1]),IC50 [2],IC50 (LoVo [3]),IC50 [4],IC50 (BALB/3T3),Ratio IC50 (HL-60 [5]),Ratio IC50 [6],Ratio IC50 (HL-60 [7]),Ratio IC50 (LoVo [8]),Ratio IC50 [9],Ratio IC50 (LoVo [10]),further results
CC[C@@H](C(=O)[C@@H](C)[C@@H](O)[C@H](C)[C@@H]1O[C@@H]([C@@H](CC)C(=O)NCCOCCO)CC[C@@H]1C)[C@H]1O[C@]2(C=C[C@@H](O)[C@]3(CC[C@@](C)([C@H]4CC[C@](O)(CC)[C@H](C)O4)O3)O2)[C@H](C)C[C@@H]1C,17.8 µM,30.9 µM,36.7 µM,14.3 µM,39.4 µM,2.22,1.28,1.74,1.08,2.76,0.39,MIC (Staphylococcus aureus [11]): 32 µg/mL; MIC (Staphylococcus aureus [12]): 32 µg/mL; MIC (Staphylococcus aureus [13]): 32 µg/mL; MIC (Staphylococcus aureus [14]): 64 µg/mL; MIC [15]: 64 µg/mL; MIC [16]: 64 µg/mL; MIC [17]: 32 µg/mL; MIC [18]: 64 µg/mL; MIC [19]: 64 µg/mL; MIC [20]: 64 µg/mL; MIC [21]: 32 µg/mL; MIC [22]: 64 µg/mL; MIC [23]: 64 µg/mL; MIC [24]: 64 µg/mL; MIC [25]: 64 µg/mL; MIC [26]: 64 µg/mL
CC[C@@H](C(=O)[C@@H](C)[C@@H](O)[C@H](C)[C@@H]1O[C@@H]([C@@H](CC)C(=O)NCC2COCCOCCOCCOCCO2)CC[C@@H]1C)[C@H]1O[C@]2(C=C[C@@H](O)[C@]3(CC[C@@](C)([C@H]4CC[C@](O)(CC)[C@H](C)O4)O3)O2)[C@H](C)C[C@@H]1C (some centres not stated),23.2 µM,27 µM,24.1 µM,8.5 µM,31.3 µM,1.35,1.16,1.16,1.3,3.69,0.35,–
CC[C@@H](C(=O)[C@@H](C)[C@@H](O)[C@H](C)[C@@H]1O[C@@H]([C@@H](CC)C(=O)NCCc2ccc(O)c(O)c2)CC[C@@H]1C)[C@H]1O[C@]2(C=C[C@@H](O)[C@]3(CC[C@@](C)([C@H]4CC[C@](O)(CC)[C@H](C)O4)O3)O2)[C@H](C)C[C@@H]1C,2.8 µM,6.9 µM,3.9 µM,4.3 µM,5.7 µM,2.05,0.83,2.48,1.47,1.34,1.1,–
C#CCNC(=O)[C@H](CC)[C@H]1CC[C@H](C)[C@H]([C@@H](C)[C@H](O)[C@H](C)C(=O)[C@H](CC)[C@H]2O[C@]3(C=C[C@@H](O)[C@]4(CC[C@@](C)([C@H]5CC[C@](O)(CC)[C@H](C)O5)O4)O3)[C@H](C)C[C@@H]2C)O1,5.7 µM,11.3 µM,6.9 µM,3.9 µM,37.1 µM,6.47,3.29,1.97,5.4,9.6,0.56,–
CC[C@@H](C(=O)[C@@H](C)[C@@H](O)[C@H](C)[C@@H]1O[C@@H]([C@@H](CC)C(=O)NCCc2ccc(F)cc2)CC[C@@H]1C)[C@H]1O[C@]2(C=C[C@@H](O)[C@]3(CC[C@@](C)([C@H]4CC[C@](O)(CC)[C@H](C)O4)O3)O2)[C@H](C)C[C@@H]1C,2.3 µM,6.7 µM,4.1 µM,2.3 µM,45.8 µM,20.27,6.8,2.98,11.2,19.57,0.57,–
O=C(O)c1cn(C2CC2)c2cc(N3CCNCC3)c(F)cc2c1=O [CIPROFLOXACIN],–,–,–,–,–,–,–,–,–,–,–,MIC (Staphylococcus aureus [11]): 0.25 µg/mL; MIC (Staphylococcus aureus [13]): 0.25 µg/mL; MIC (Staphylococcus aureus [14]): 0.5 µg/mL; MIC [15]: 0.25 µg/mL; MIC [16]: 0.125 µg/mL; MIC [17]: 16 µg/mL; MIC [18]: 0.125 µg/mL; MIC [19]: 0.25 µg/mL; MIC [20]: 2 µg/mL; MIC [21]: 16 µg/mL; MIC [22]: 16 µg/mL; MIC [23]: 8 µg/mL; MIC [24]: 0.125 µg/mL; MIC [25]: 16 µg/mL; MIC [26]: 0.25 µg/mL
CC[C@@H](C(=O)[C@@H](C)[C@@H](O)[C@H](C)[C@@H]1O[C@@H]([C@@H](CC)C(=O)Nc2ccc(NC(=O)[C@H](CC)[C@H]3CC[C@H](C)[C@H]([C@@H](C)[C@H](O)[C@H](C)C(=O)[C@H](CC)[C@H]4O[C@]5(C=C[C@@H](O)[C@]6(CC[C@@](C)([C@H]7CC[C@](O)(CC)[C@H](C)O7)O6)O5)[C@H](C)C[C@@H]4C)O3)cc2)CC[C@@H]1C)[C@H]1O[C@]2(C=C[C@@H](O)[C@]3(CC[C@@](C)([C@H]4CC[C@](O)(CC)[C@H](C)O4)O3)O2)[C@H](C)C[C@@H]1C,2 µM,16.1 µM,8.1 µM,2.8 µM,20.2 µM,10.07,1.26,7.99,2.49,7.2,0.35,–
CC[C@@H](C(=O)[C@@H](C)[C@@H](O)[C@H](C)[C@@H]1O[C@@H]([C@@H](CC)C(=O)NCCS)CC[C@@H]1C)[C@H]1O[C@]2(C=C[C@@H](O)[C@]3(CC[C@@](C)([C@H]4CC[C@](O)(CC)[C@H](C)O4)O3)O2)[C@H](C)C[C@@H]1C,3.1 µM,34 µM,26.5 µM,28.5 µM,17.1 µM,5.53,0.5,10.99,0.65,0.6,1.07,MIC (Staphylococcus aureus [11]): 16 µg/mL; MIC (Staphylococcus aureus [12]): 16 µg/mL; MIC (Staphylococcus aureus [13]): 16 µg/mL; MIC (Staphylococcus aureus [14]): 32 µg/mL; MIC [15]: 32 µg/mL; MIC [16]: 32 µg/mL; MIC [17]: 32 µg/mL; MIC [18]: 32 µg/mL; MIC [19]: 32 µg/mL; MIC [20]: 32 µg/mL; MIC [21]: 32 µg/mL; MIC [22]: 64 µg/mL; MIC [23]: 64 µg/mL; MIC [24]: 64 µg/mL; MIC [25]: 32 µg/mL; MIC [26]: 32 µg/mL
CC[C@@H](C(=O)[C@@H](C)[C@@H](O)[C@H](C)[C@@H]1O[C@@H]([C@@H](CC)C(=O)NCCCCNC(=O)[C@H](CC)[C@H]2CC[C@H](C)[C@H]([C@@H](C)[C@H](O)[C@H](C)C(=O)[C@H](CC)[C@H]3O[C@]4(C=C[C@@H](O)[C@]5(CC[C@@](C)([C@H]6CC[C@](O)(CC)[C@H](C)O6)O5)O4)[C@H](C)C[C@@H]3C)O2)CC[C@@H]1C)[C@H]1O[C@]2(C=C[C@@H](O)[C@]3(CC[C@@](C)([C@H]4CC[C@](O)(CC)[C@H](C)O4)O3)O2)[C@H](C)C[C@@H]1C,2.7 µM,13.5 µM,10.7 µM,3.9 µM,19.8 µM,7.28,1.47,4.95,1.85,5.13,0.36,–
COc1cccc2c1C(=O)c1c(O)c3c(c(O)c1C2=O)C[C@@](O)(C(=O)CO)C[C@@H]3O[C@H]1C[C@H](N)[C@H](O)[C@H](C)O1 [DOXORUBICIN],0.04 µM,1.8 µM,0.17 µM,6.5 µM,0.5 µM,12,0.27,44.5,2.82,0.07,37.94,–
CC[C@@H](C(=O)[C@@H](C)[C@@H](O)[C@H](C)[C@@H]1O[C@@H]([C@@H](CC)C(=O)NCCc2c[nH]cn2)CC[C@@H]1C)[C@H]1O[C@]2(C=C[C@@H](O)[C@]3(CC[C@@](C)([C@H]4CC[C@](O)(CC)[C@H](C)O4)O3)O2)[C@H](C)C[C@@H]1C,4.4 µM,33.1 µM,32.5 µM,34.8 µM,34.5 µM,7.79,1.04,7.46,1.06,0.99,1.07,–
